Data as given in ChEMBL document CHEMBL1138784, “Rational design, synthesis, and biological evaluation of bis(pyrimido[5,6,1-de]acridines) and bis(pyrazolo[3,4,5-kl]acridine-5-carboxamides) as new anticancer agents” (J Med Chem, 2004).

Columns and labels:
[1] = Cytotoxicity against human H460M cancer cell line was determined after 144 hr; assay type: functional, cell-based; conditions: Cancer cell lines
How it was run: (§1)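 MTT colorimetric assay. Cells seeded by growth characteristics and preincubated 24 h, then exposed to drug for 1 h or 144 h at 37 °C, 5% CO2. H460M, MKN45 and PC-3 were grown in RPMI 1640 with 10% FCS. HCT116 was grown in D-MEM with 10% FBS and 2 mM glutamine.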

[2] = system: MKN-45; experiment: Cytotoxicity against human MKN45 cancer cell line was determined after 144 hr; assay type: functional, cell-based; conditions: MKN-45, 144 h; how it was run: as §1
[3] = system: LoVo; experiment: Ratio of IC50 against sensitive LoVo cell line and that of doxorubicin resistance LoVo cell line was determined after 1 hr exposure; assay type: functional, Homo sapiens
[4] = system: LoVo; experiment: Cytotoxicity against doxorubicin resistant LoVo cell line was determined against 144 hrs; assay type: functional, cell-based; conditions: Homo sapiens
How it was run: (§2)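 MTT assay on doxorubicin-sensitive LoVo and resistant LoVo/Dx cells, 24 h preincubation, then 1 h or 144 h drug exposure at 37 °C, 5% CO2. IC50 in nM. Resistance index is IC50 on LoVo/Dx divided by IC50 on LoVo.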

[5] = system: Nucleic Acid; experiment: Binding site preference is determined as the ratio of Poly (dA-dT)2 to Poly (dG-dC)2; assay type: nucleic-acid assay
How it was run: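 Ethidium displacement fluorometry at pH 7.0 (10 mM Na2HPO4, 10 mM NaH2PO4, 1 mM EDTA) with 1.26 μM ethidium bromide and 1 μM [poly(dA-dT)]2 or [poly(dG-dC)]2, 20 °C. Ex 546 nm, em 595 nm, drug added serially from a DMSO stock. Preference taken from the [AT]/[GC] ratio of C50 values, counted significant only below 0.7 or above 1.3.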

[6] = system: SNB-19; experiment: Percent growth of CNS SNB-19 cell line was determined at 10e-5 M concentration after 48 hr of exposing; assay type: functional, Homo sapiens
How it was run: (§3)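 NCI sulforhodamine B screen. Cells seeded by growth rate, 24 h drug-free, then 48 h exposure to 10^-8, 10^-6 or 10^-5 M. Protein-stain optical density expressed as percent growth relative to untreated control (100%); negative values indicate cell kill.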

[7] = system: HCT-116; experiment: Cytotoxicity against human HCT116 cancer cell line was determined after 144 hr; assay type: functional, cell-based; conditions: HCT-116, 144 h; how it was run: as §1
[8] = system: DU-145; experiment: Percent growth of prostate DU-145 cell line was determined at 10e-6 M concentration after 48 hr of exposing; assay type: functional, Homo sapiens
[9] = system: DU-145; experiment: Percent growth of prostate DU-145 cell line was determined at 10e-8 M concentration after 48 h of exposing; assay type: functional, Homo sapiens
[10] = Percent growth of melanoma LOX IMV1 cell line was determined at 10e-5 M concentration after 48 hr of exposing; assay type: functional, Homo sapiens; how it was run: as §3
[11] = Percent growth of melanoma LOX IMV1 cell line was determined at 10e-6 M concentration after 48 hr of exposing; assay type: functional, Homo sapiens; how it was run: as §3
[12] = Percent growth of melanoma LOX IMV1 cell line was determined at 10e-8 M concentration after 48 hr of exposing; assay type: functional, Homo sapiens; how it was run: as §3
[13] = system: LoVo; experiment: (§4) Cytotoxicity against doxorubicin resistant LoVo cell line was determined against 1 hour; assay type: functional, cell-based; conditions: Homo sapiens; how it was run: as §2
[14] = system: PC-3; experiment: Cytotoxicity against human PC3 cancer cell line was determined after 144 hr; assay type: functional, cell-based; conditions: PC-3, 144 h; how it was run: as §1
[15] = system: LoVo; experiment: Cytotoxicity against human LoVo cancer cell line was determined after 144 hr; assay type: functional, cell-based; how it was run: as §2
[16] = system: SNB-19; experiment: Percent growth of CNS SNB-19 cell line was determined at 10e-6 M concentration after 48 hr of exposing; assay type: functional, Homo sapiens; how it was run: as §3
[17] = system: SNB-19; experiment: Percent growth of CNS SNB-19 cell line was determined at 10e-8 M concentration after 48 hr of exposing; assay type: functional, Homo sapiens; how it was run: as §3
[18] = system: 786-0; experiment: Percent growth of renal 786-O cell line was determined at 10e-5 M concentration after 48 hr of exposing; assay type: functional, Homo sapiens; how it was run: as §3
[19] = system: 786-0; experiment: Percent growth of renal 786-O cell line was determined at 10e-6 M concentration after 48 h of exposing; assay type: functional, Homo sapiens; how it was run: as §3
[20] = system: 786-0; experiment: Percent growth of renal 786-O cell line was determined at 10e-8 M concentration after 48 h of exposing; assay type: functional, Homo sapiens; how it was run: as §3
[21] = system: MCF7; experiment: Percent growth of breast MCF-7 cell line was determined at 10e-6 M concentration after 48 h of exposing; assay type: functional, Homo sapiens
[22] = system: MCF7; experiment: Percent growth of breast MCF-7 cell line was determined at 10e-8 M concentration after 48 hr of exposing; assay type: functional, Homo sapiens
[23] = system: SW-620; experiment: Percent growth of colon SW-620 cell line was determined at 10e-5 M concentration after 48 hr of exposing; assay type: functional, Homo sapiens; how it was run: as §3
[24] = system: SW-620; experiment: Percent growth of colon SW-620 cell line was determined at 10e-6 M concentration after 48 hr of exposing; assay type: functional, Homo sapiens; how it was run: as §3
[25] = system: SW-620; experiment: Percent growth of colon SW-620 cell line was determined at 10e-8 M concentration after 48 hr of exposing; assay type: functional, Homo sapiens; how it was run: as §3
[26] = system: NCI-H460; experiment: Percent growth of lung NCI-H460 cell line was determined at 10e-5 M concentration after 48 hr of exposing; assay type: functional, Homo sapiens; how it was run: as §3
[27] = system: NCI-H460; experiment: Percent growth of lung NCI-H460 cell line was determined at 10e-6 M concentration after 48 hr of exposing; assay type: functional, Homo sapiens; how it was run: as §3
[28] = system: NCI-H460; experiment: Percent growth of lung NCI-H460 cell line was determined at 10e-8 M concentration after 48 hr of exposing; assay type: functional, Homo sapiens; how it was run: as §3
[29] = system: MOLT-4; experiment: Percent growth of leukemia MOLT-4 cell line was determined at 10e-5 M concentration after 48 hr of exposing; assay type: functional, Homo sapiens; how it was run: as §3
[30] = system: MOLT-4; experiment: Percent growth of leukemia MOLT-4 cell line was determined at 10e-6 M concentration after 48 h of exposing; assay type: functional, Homo sapiens; how it was run: as §3
[31] = system: MOLT-4; experiment: Percent growth of leukemia MOLT-4 cell line was determined at 10e-8 M concentration after 48 hr of exposing; assay type: functional, Homo sapiens; how it was run: as §3
[32] = system: OVCAR-4; experiment: Percent growth of ovarian OVCAR-4 cell line was determined at 10e-5 M concentration after 48 hr of exposing; assay type: functional, Homo sapiens; how it was run: as §3
[33] = system: OVCAR-4; experiment: Percent growth of ovarian OVCAR-4 cell line was determined at 10e-6 M concentration after 48 hr of exposing; assay type: functional, Homo sapiens; how it was run: as §3
[34] = system: OVCAR-4; experiment: Percent growth of ovarian OVCAR-4 cell line was determined at 10e-8 M concentration after 48 hr of exposing; assay type: functional, Homo sapiens; how it was run: as §3
[35] = system: DU-145; experiment: Percent growth of prostate DU-145 cell line was determined at 10e-5 M concentration after 48 hr of exposing; assay type: functional, Homo sapiens
[36] = Cytotoxicity against human LoVo cancer cell line was determined after 1 hr; assay type: cell-based; how it was run: as §2
[37] = Cytotoxicity against human H460M cancer cell line was determined after 1 hr; assay type: cell-based; conditions: Cancer cell lines; how it was run: as §1
[38] = Cytotoxicity against human MKN45 cancer cell line was determined after 1 hr; assay type: cell-based; conditions: Cancer cell lines; how it was run: as §1
[39] = Cytotoxicity against human HCT116 cancer cell line was determined after 1 hr; assay type: cell-based; conditions: HCT-116, 1 h; how it was run: as §1
[40] = system: HT-29; experiment: Cytotoxicity is determined as the concentration required to inhibit the growth of human colon adenocarcinoma (HT-29) cell line; assay type: functional, cell-based
[41] = system: MCF7; experiment: Percent growth of breast MCF-7 cell line was determined at 10e-5 M concentration after 48 hr of exposing; assay type: functional, Homo sapiens
[42] = Cytotoxicity against human PC3 cancer cell line was determined after 1 hr; assay type: cell-based; conditions: Cancer cell lines; how it was run: as §1
[43] = as §4; assay type: cell-based; conditions: Homo sapiens; how it was run: as §2

CN(C)CCN1Nc2c3ccccc3nc3c(C(=O)NCCCN(C)CCCNC(=O)c4ccc5c6c(c7ccccc7nc46)NN5CCN(C)C)ccc1c23
IC50 [1]: 4.4 nM | IC50 [2]: 0.6 nM | Resistance index [3]: 24 | IC50 [4]: 400 nM | Binding site preference [5]: 2.1 | Growth [6]: -31% | IC50 [7]: 19 nM | Growth [8]: -23% | Growth [9]: 25% | Growth [10]: -57% | Growth [11]: 5% | Growth [12]: 22% | IC50 [13]: 3600 nM | IC50 [14]: 6 nM | IC50 [15]: 1.1 nM | Growth [16]: -7% | Growth [17]: 40% | Growth [18]: -48% | Growth [19]: 5% | Growth [20]: 30% | Growth [21]: 2% | Growth [22]: 18% | Growth [23]: -45% | Growth [24]: 14% | Growth [25]: 37% | Growth [26]: -53% | Growth [27]: -6% | Growth [28]: 12% | Growth [29]: -27% | Growth [30]: 7% | Growth [31]: 28% | Growth [32]: -40% | Growth [33]: -17% | Growth [34]: 41% | Growth [35]: -40% | IC50 [36]: 150 nM | IC50 [37]: 7.2 nM | IC50 [38]: 6.8 nM | IC50 [39]: 12 nM | IC50 [40]: 3 nM | Growth [41]: -35% | IC50 [42]: 12 nM

COc1ccc2c(c1)c(=O)c1c(NCCCN(C)CCCNc3ccc4c(=O)n(CCN(C)C)c(=O)n5c6ccc(OC)cc6c(=O)c3c45)ccc3c(=O)n(CCN(C)C)c(=O)n2c31
IC50 [1]: < 0.001 nM | IC50 [2]: 0.0028 nM | Resistance index [3]: 4.2 | IC50 [4]: 7.6 nM | Binding site preference [5]: 2.1 | Growth [6]: -48% | IC50 [7]: 0.66 nM | Growth [8]: 3% | Growth [9]: 40% | Growth [10]: -91% | Growth [11]: -34% | Growth [12]: 26% | IC50 [14]: 1.2 nM | IC50 [43]: 76 nM | IC50 [15]: 0.95 nM | Growth [16]: 14% | Growth [17]: 38% | Growth [18]: -79% | Growth [19]: 10% | Growth [20]: 37% | Growth [21]: -3% | Growth [22]: 39% | Growth [23]: -49% | Growth [24]: -2% | Growth [25]: 30% | Growth [26]: -87% | Growth [27]: -20% | Growth [28]: 14% | Growth [29]: -62% | Growth [30]: -33% | Growth [31]: 6% | Growth [32]: -72% | Growth [33]: -37% | Growth [34]: 0% | Growth [35]: -66% | IC50 [36]: 18 nM | IC50 [37]: 0.06 nM | IC50 [38]: 0.05 nM | IC50 [39]: 0.85 nM | IC50 [40]: < 0.1 nM | Growth [41]: -63% | IC50 [42]: 4.7 nM
